# Source: PubChem BioAssay (several laboratories)
# A selection: hits, their analogues and other compounds. The true share with any hit is near 4.8%.
# ALR inh – inhibitors of human ALR sulfhydryl oxidase, primary screen, biochemical, H2O2 detection, HRP-luminol luminescence, single point. FAD-linked sulfhydryl oxidase ALR (Homo sapiens), P55789. purified ALR, DTT oxidation. inhibition, % (no concentration beside the values). actives 3.8% (n = 290,000). AID 485317, 2010;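 active = mean replicate inhibition above about 79%, with every replicate also reaching it, limit read from the data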
# NALP3 yeast inh – NALP3 inflammasome inhibitors in reconstituted yeast, primary screen, luminescence, uHTS; actives 0.39% (n = 330,000); AID 2825, 2010; inhibition, % at 10 µM; Yeast reconstituted NLRP3/ASC/caspase-1, beta-gal luminescence, 24 h;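 active = inhibition of 50% or more; inactive = inhibition below 50%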;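 note: plate controls were induced DMSO wells for no effect and uninduced yeast grown without galactose for full effect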
# ATG4B inh – ATG4B protease inhibitors, primary screen, biochemical, fluorescence, uHTS; ATG4B cleavage of LC3-PLA2, NBD-HPC fluorescence, 1 h; inhibition, % at 8.33 µM; actives 0.51% (n = 340,000); in the data active = inhibition above about 40%
# Target sequence (Q9Y4P1 whole entry, looked up): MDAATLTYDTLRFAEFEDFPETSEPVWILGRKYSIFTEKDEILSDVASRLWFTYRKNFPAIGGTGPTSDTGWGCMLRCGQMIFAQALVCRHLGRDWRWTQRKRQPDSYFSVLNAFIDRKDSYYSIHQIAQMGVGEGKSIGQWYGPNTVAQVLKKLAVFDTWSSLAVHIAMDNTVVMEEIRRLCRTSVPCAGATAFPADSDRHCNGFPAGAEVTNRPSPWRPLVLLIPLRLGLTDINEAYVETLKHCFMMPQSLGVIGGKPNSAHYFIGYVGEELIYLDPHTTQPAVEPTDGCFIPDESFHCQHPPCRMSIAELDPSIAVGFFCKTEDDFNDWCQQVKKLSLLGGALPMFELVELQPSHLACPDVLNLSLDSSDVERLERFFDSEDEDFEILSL
# Calb FLC – C. albicans growth inhibition with fluconazole, primary screen, CaCi-2 strain, Alamar Blue fluorescence; actives 0.57% (n = 300,000); growth inhibition, % (test concentration not listed); C. albicans CaCi-2 (fluconazole-resistant clinical isolate) + fluconazole, 48 h;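 active = growth inhibition above about 58% in most replicates, limit read from the data, passing the limit was not always enough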;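 note: all wells also contain fluconazole at 8 µg/ml as a sub-toxic cotreatment; 0% = median of DMSO wells and 100% = median of geldanamycin control wells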
# NALP1 yeast inh – NALP1 inflammasome inhibitors in reconstituted yeast, colorimetric, S. cerevisiae, triplicate retest. S. cerevisiae NALP1/ASC/caspase-1 growth, X-gal OD620, 72 h. inhibition, % at 10 µM. actives 0.61% (n = 280,000); in the data active = inhibition mostly above about 24%, no sharp cut-off; inactive = mostly below about 32%
# UCH37 inh – inhibitors of human UCH37 deubiquitinase, primary screen, biochemical, Ub-AMC cleavage, fluorescence; Ubiquitin carboxyl-terminal hydrolase isozyme L5 (Homo sapiens), Q9Y5K5; purified proteasome/UCH37; AID 588478, 2011; inhibition, % (concentration not given with the values); actives 0.33% (n = 330,000);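 active = mean inhibition over replicate wells above about 20%, limit read from the data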;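 note: 0% = compound-free wells with enzyme and 100% = wells lacking proteasome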
#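 Assay system: Proteasome-bound UCH37. Buffer or medium: pH 7.4 Tris-HCl (50 mM) with ovalbumin, ATP-MgCl2, DTT. Incubation: 30 min preincubation with enzyme, 25 min cleavage at room temperature. Measured by: fluorescence, ex 355 nm, em 460 nm. Read-out basis: percent inhibition. Control set: wells without proteasome as full block, compound-free enzyme plus substrate as uninhibited.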
# ATG4B conf – ATG4B protease inhibitors, retest, confirmation, biochemical, fluorescence, single concentration. inhibition, % at 8.33 µM. actives 92% (n = 320). ATG4B protease fluorescent substrate cleavage assay. shares compounds with ATG4B inh; in the data active = inhibition above about 39%
# PLA2 ctr – PLA2 enzyme inhibition, counter-screen for ATG4B inhibitor project, biochemical, single concentration, uHTS hits; purified PLA2, NBD-C6-HPC fluorescence, 45 min; AID 588402, 2011; inhibition, % at 8.33 µM; actives 66% (n = 1,600); shares compounds with ATG4B inh; in the data active = inhibition above about 50%
# The depositor's hits bear a star; / = no result shown.
SMILES,ALR inh,NALP3 yeast inh,ATG4B inh,Calb FLC,NALP1 yeast inh,UCH37 inh,PLA2 ctr,others
O=C(O)c1cc(Br)ccc1NN=C1CCCCC1,/,8.5,50.3*,-2.7,31.4,2.2,39.6,ATG4B conf=62.2*
c1ccc2sc(N3CCOCC3)nc2c1,-1.7,-4.2,12.3,10.3,5.6,-1.2,/,
O=S(=O)(c1ccccc1)c1ccccc1C=NO,/,/,/,/,/,0.3,/,
CC(=NOC(=O)c1ccc(C(F)(F)F)cc1)c1oc(C)nc1C,/,/,/,/,/,4.7,/,
COC(=O)C=c1sc2nc3ccccc3n2c1=O,/,/,/,/,/,6.4,/,
COc1ccccc1CCC(=O)Nc1ccc(S(=O)(=O)Nc2cc(C)nc(C)n2)cc1,54.5,0.7,-3.2,7.6,/,-0.5,/,
COc1ccc2nc(NNC(=O)COc3ccccc3)sc2c1,-22.6,6.1,-11.7,-24.8,12.5,-0.4,/,
O=C1NC(=S)S/C1=C\c1cc2ccccc2nc1N1CCCCC1,97.0*,34.3,64.7*,8.9,17.4,7.6,78.6*,
Cc1sc2nc(SCc3nnc(-c4cccs4)o3)n(C3CCCC3)c(=O)c2c1C,4.3,2.1,44.2*,-1.3,-3.5,0.4,65.6*,
Cc1cc(NCCCn2ccnc2)n2nc(-c3ccc(F)cc3)cc2n1,43.0,16.9,-17.6,20.9,19.8,-8.2,/,
Cc1c(CCC(=O)O)c(=O)oc2cc3occ(C(C)(C)C)c3cc12,-10.1,-0.2,44.5*,0.5,2.4,-31.7,61.0*,
COC(=O)CSc1nc2cc(Cl)ccc2c(=O)n1C1CCCC1,-6.2,9.0,45.9*,13.4,13.3,4.1,26.4,ATG4B conf=60.6*
Cc1cccc(C)c1OCC(=O)Nc1cccc(NC(=O)c2ccco2)c1,-7.3,10.8,47.8*,-3.9,-0.2,3.0,49.0,ATG4B conf=56.6*
CCOC(=O)c1oc2ccc(Br)cc2c1CSc1nnc(C)s1,12.3,31.4,64.5*,0.2,10.7,2.0,67.3*,
CCN1CCN(c2nc3c(C)cccn3c(=O)c2/C=C(\C#N)S(=O)(=O)c2ccccc2)CC1,-16.0,23.0,50.2*,-9.9,1.7,0.7,51.6*,
COc1ccc(NS(=O)(=O)c2cccc(NC(=O)NC3CCCCC3)c2)cc1,2.1,-0.6,54.4*,6.1,18.9,-0.5,64.8*,
C=CCNc1nc(C(=O)OCC(=O)Nc2cc(S(C)(=O)=O)ccc2Cl)cs1,-11.9,-3.1,-2.4,4.2,/,3.0,/,
COc1ccc2c(c1)C(c1ccc(C)o1)=NNC(c1ccccc1)=N2,41.0,14.5,42.3*,-26.9,8.3,7.0,42.1,ATG4B conf=68.7*
N#CCOC(=O)[C@H](Cc1c[nH]c2ccccc12)NS(=O)(=O)c1ccc(Cl)cc1,/,-3.1,57.0*,0.0,1.5,1.5,67.1*,
COc1ccc2nc(N3CCCCC3)c(/C=C3\SC(=S)NC3=O)cc2c1,5.2,24.6,77.2*,-3.6,/,6.8,31.9,ATG4B conf=20.6
CCC(=O)NC(=S)Nc1cccc(Cl)c1N1CCCCC1,-0.2,-58.8,41.9*,27.9,5.3,2.0,39.1,ATG4B conf=60.5*
COc1cc2ccccc2cc1C(=O)N1CCCCC1,-3.9,15.2,3.3,9.8,/,-5.3,/,
COc1ccc(CC(=O)NC(C)CCc2ccccc2)cc1OC (configuration not stated),35.0,10.1,-2.4,-5.0,-3.6,-1.4,/,
